Measured values taken from ChEMBL document CHEMBL5252514, “Conopeptide-Derived κ-Opioid Agonists (Conorphins): Potent, Selective, and Metabolic Stable Dynorphin A Mimetics with Antinociceptive Properties” (J Med Chem, 2016).
pKi: −log10 of the molar value. Where a SMILES comes first, the peptide text is derived from it.

target: Kappa-type opioid receptor (Homo sapiens, UniProt P41145); assay: Displacement of [3H]U69593 from human kappa opioid receptor expressed in CHO-K1 cells incubated for 1 hr by 1450 microbeta scintillation counter analysis; assay type: cell-based
How it was run: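 Membranes from transiently KOR-transfected CHO-K1 cells (~2 µg/well) used in SPA with 3H-U69,593 (1 nM). Competitor ranged 1 pM–10 µM in 50 mM Tris-HCl pH 7.4, 5 mM MgCl2, 0.1% BSA. Incubated 1 h at room temperature with shaking. Nonspecific binding defined with 10 µM dynorphin A. Sigmoidal dose-response fit; at least three independent experiments in triplicate.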

Sequence of Kappa-type opioid receptor (P41145 whole entry): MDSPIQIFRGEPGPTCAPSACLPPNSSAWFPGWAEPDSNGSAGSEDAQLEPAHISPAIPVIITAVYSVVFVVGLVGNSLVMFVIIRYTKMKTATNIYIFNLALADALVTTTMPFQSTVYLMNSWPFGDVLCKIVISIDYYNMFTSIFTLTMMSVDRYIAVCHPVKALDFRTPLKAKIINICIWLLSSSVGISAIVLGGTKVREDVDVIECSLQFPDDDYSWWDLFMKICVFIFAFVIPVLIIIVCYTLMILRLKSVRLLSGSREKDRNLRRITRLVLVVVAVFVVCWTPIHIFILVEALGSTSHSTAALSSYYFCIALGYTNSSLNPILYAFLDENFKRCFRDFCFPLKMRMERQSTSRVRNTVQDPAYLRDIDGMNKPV

Structure (SMILES)	pKi
CC[C@H](C)[C@H](NC(=O)[C@H](CCC(N)=O)NC(=O)[C@H](CCCCN)NC(=O)[C@H](CCCNC(=N)N)NC(=O)[C@@H]1CSSC[C@H](NC(=O)[C@@H](N)CC(N)=O)C(=O)N1)C(=O)N[C@H]1CSSC[C@@H](C(N)=O)NC1=O (HELM PEPTIDE1{N.C.C.R.K.Q.I.C.C.[am]}$PEPTIDE1,PEPTIDE1,2:R3-3:R3|PEPTIDE1,PEPTIDE1,8:R3-9:R3$$$V2.0)	6.68
CC[C@H](C)[C@H](NC(=O)[C@H](CCC(N)=O)NC(=O)[C@H](CCCNC(=N)N)NC(=O)[C@H](Cc1c[nH]cn1)NC(=O)[C@@H]1CSSC[C@H](NC(=O)[C@@H](N)CC(N)=O)C(=O)N1)C(=O)N[C@H]1CSSC[C@@H](C(N)=O)NC1=O (HELM PEPTIDE1{N.C.C.H.R.Q.I.C.C.[am]}$PEPTIDE1,PEPTIDE1,2:R3-3:R3|PEPTIDE1,PEPTIDE1,8:R3-9:R3$$$V2.0)	6.86
CC[C@H](C)[C@H](NC(=O)[C@H](C)NC(=O)[C@H](CCCNC(=N)N)NC(=O)[C@H](CCCNC(=N)N)NC(=O)[C@@H]1CSSC[C@H](NC(=O)[C@@H](N)CC(N)=O)C(=O)N1)C(=O)N[C@H]1CSSC[C@@H](C(N)=O)NC1=O (HELM PEPTIDE1{N.C.C.R.R.A.I.C.C.[am]}$PEPTIDE1,PEPTIDE1,2:R3-3:R3|PEPTIDE1,PEPTIDE1,8:R3-9:R3$$$V2.0)	6.88
N=C(N)NCCC[C@@H](NC(=O)[C@@H](CCCNC(=N)N)NC(=O)[C@@H]1CCCN1C(=O)c1ccccc1)C(=O)N[C@@H](CCC(N)=O)C(=O)N[C@@H](CC1CCCCC1)C(=O)N1CCSSC[C@@H](C(N)=O)NC(=O)C1	6.70
N=C(N)NCCC[C@@H](NC(=O)[C@@H](CCCNC(=N)N)NC(=O)[C@@H]1CCCN1C(=O)c1ccccc1)C(=O)N[C@@H](CCC(N)=O)C(=O)N[C@@H](CC1CCCCC1)C(N)=O	4.65
CC(C)C[C@H](NC(=O)[C@@H](CCCNC(=N)N)NC(=O)[C@@H](CCCNC(=N)N)NC(=O)[C@@H]1CCCN1C(=O)c1ccccc1)C(=O)N[C@@H](CC1CCCCC1)C(=O)N[C@H]1CSSC[C@@H](C(N)=O)NC1=O	8.85
CN(C(=O)[C@H](CC1CCCCC1)NC(=O)[C@H](CCC(N)=O)NC(=O)[C@@H](CCCNC(=N)N)NC(=O)[C@@H](CCCNC(=N)N)NC(=O)[C@@H]1CCCN1C(=O)c1ccccc1)[C@H]1CSSC[C@@H](C(N)=O)NC1=O	7.82
CC[C@H](C)[C@H](NC(=O)[C@H](CCC(N)=O)NC(=O)[C@H](CCCNC(=N)N)NC(=O)[C@H](CCCNC(=N)N)NC(=O)[C@@H]1CSSC[C@H](NC(=O)[C@@H](N)Cc2ccc(O)cc2)C(=O)N1)C(=O)N[C@H]1CSSC[C@@H](C(N)=O)NC1=O (HELM PEPTIDE1{Y.C.C.R.R.Q.I.C.C.[am]}$PEPTIDE1,PEPTIDE1,2:R3-3:R3|PEPTIDE1,PEPTIDE1,8:R3-9:R3$$$V2.0)	7.39
CC[C@H](C)[C@H](NC(=O)[C@H](CCC(N)=O)NC(=O)[C@H](CCCNC(=N)N)NC(=O)[C@H](CCCNC(N)=O)NC(=O)[C@@H]1CSSC[C@H](NC(=O)[C@@H](N)CC(N)=O)C(=O)N1)C(=O)N[C@H]1CSSC[C@@H](C(N)=O)NC1=O (HELM PEPTIDE1{N.C.C.[Cit].R.Q.I.C.C.[am]}$PEPTIDE1,PEPTIDE1,2:R3-3:R3|PEPTIDE1,PEPTIDE1,8:R3-9:R3$$$V2.0)	6.66
N=C(N)NCCC[C@@H](NC(=O)[C@@H](CCCNC(=N)N)NC(=O)[C@@H]1CCCN1C(=O)c1ccc([N+](=O)[O-])cc1)C(=O)N[C@@H](CCC(N)=O)C(=O)N[C@@H](CS)C(=O)N[C@@H](CC1CCCCC1)C(=O)N[C@H]1CSSC[C@@H](C(N)=O)NC1=O	8.66
N=C(N)NCCC[C@@H](NC(=O)[C@@H](CCCNC(=N)N)NC(=O)[C@@H]1CCCN1C(=O)c1ccccc1)C(=O)N[C@@H](CC(=O)O)C(=O)N[C@@H](CC1CCCCC1)C(=O)N[C@H]1CSSC[C@@H](C(N)=O)NC1=O	7.99
N=C(N)NCCC[C@@H](NC(=O)Cc1ccc(F)cc1)C(=O)N[C@H](CCCNC(=N)N)C(=O)N[C@@H](CCC(N)=O)C(=O)N[C@@H](CC1CCCCC1)C(=O)N[C@H]1CSSC[C@@H](C(N)=O)NC1=O	8.92
C[C@H](NC(=O)[C@H](CCC(N)=O)NC(=O)[C@H](CCCNC(=N)N)NC(=O)[C@H](CCCNC(=N)N)NC(=O)[C@@H]1CSSC[C@H](NC(=O)[C@@H](N)CC(N)=O)C(=O)N1)C(=O)N[C@H]1CSSC[C@@H](C(N)=O)NC1=O (HELM PEPTIDE1{N.C.C.R.R.Q.A.C.C.[am]}$PEPTIDE1,PEPTIDE1,2:R3-3:R3|PEPTIDE1,PEPTIDE1,8:R3-9:R3$$$V2.0)	5.61
N=C(N)NCCC[C@@H](NC(=O)[C@@H](CCCNC(=N)N)NC(=O)[C@@H]1CCCN1C(=O)c1ccccc1)C(=O)N[C@@H](CCC(=O)O)C(=O)N[C@@H](CC1CCCCC1)C(=O)N[C@H]1CSSC[C@@H](C(N)=O)NC1=O	7.71
N=C(N)NCCC[C@H](NC(=O)[C@@H]1CCC(=O)N1)C(=O)N[C@@H](CCCNC(=N)N)C(=O)N[C@@H](CCC(N)=O)C(=O)N[C@@H](CC1CCCCC1)C(=O)N[C@H]1CCCCN(CC(N)=O)C1=O (HELM PEPTIDE1{[Glp].R.R.Q.[Cha].[NC(=O)CN1CCCC[C@H](N[*:1])C1=O]}$$$$V2.0)	4.89
N=C(N)NCCC[C@@H](NC(=O)Cc1cccc(Br)c1)C(=O)N[C@H](CCCNC(=N)N)C(=O)N[C@@H](CCC(N)=O)C(=O)N[C@@H](CC1CCCCC1)C(=O)N[C@H]1CSSC[C@@H](C(N)=O)NC1=O	8.92

Structure (SMILES)	pKi
N=C(N)NCCC[C@@H](NC(=O)Cc1cccc(Cl)c1)C(=O)N[C@H](CCCNC(=N)N)C(=O)N[C@@H](CCC(N)=O)C(=O)N[C@@H](CC1CCCCC1)C(=O)N[C@H]1CSSC[C@@H](C(N)=O)NC1=O	8.68
N=C(N)NCCC[C@@H](NC(=O)[C@@H](CCCNC(=N)N)NC(=O)[C@@H]1CCCN1C(=O)c1ccccc1)C(=O)N[C@@H](CC(N)=O)C(=O)N[C@@H](CC1CCCCC1)C(=O)N[C@H]1CSSC[C@@H](C(N)=O)NC1=O	9.21
CC[C@H](C)[C@H](NC(=O)[C@H](CCCN=C(N)N)NC(=O)[C@H](CCCN=C(N)N)NC(=O)[C@H](CC(C)C)NC(=O)[C@H](Cc1ccccc1)NC(=O)CNC(=O)CNC(=O)[C@@H](N)Cc1ccc(O)cc1)C(=O)N[C@@H](CCCN=C(N)N)C(=O)N1CCC[C@H]1C(=O)N[C@@H](CCCCN)C(=O)N[C@@H](CC(C)C)C(=O)N[C@@H](CCCCN)C(N)=O	9.40
N=C(N)NCCC[C@@H](NC(=O)[C@@H](CCCNC(=N)N)NC(=O)[C@@H]1CCCN1C(=O)c1ccccc1)C(=O)N[C@@H](CC1CCCCC1)C(=O)N[C@H]1CSSCC(C(N)=O)NC1=O (single isomer, unassigned)	7.22
CC(C)C[C@H](NC(=O)[C@H](CCC(N)=O)NC(=O)[C@H](CCCNC(=N)N)NC(=O)[C@H](CCCNC(=N)N)NC(=O)[C@@H]1CSSC[C@H](NC(=O)[C@@H](N)CC(N)=O)C(=O)N1)C(=O)N[C@H]1CSSC[C@@H](C(N)=O)NC1=O (HELM PEPTIDE1{N.C.C.R.R.Q.L.C.C.[am]}$PEPTIDE1,PEPTIDE1,2:R3-3:R3|PEPTIDE1,PEPTIDE1,8:R3-9:R3$$$V2.0)	7.62
N=C(N)NCCC[C@H](NC(=O)[C@H](CCCNC(=N)N)NC(=O)[C@@H]1CSSC[C@H](NC(=O)[C@@H](N)CC(N)=O)C(=O)N1)C(=O)N[C@@H](CCC(N)=O)C(=O)N[C@@H](Cc1ccccc1)C(=O)N[C@H]1CSSC[C@@H](C(N)=O)NC1=O (HELM PEPTIDE1{N.C.C.R.R.Q.F.C.C.[am]}$PEPTIDE1,PEPTIDE1,2:R3-3:R3|PEPTIDE1,PEPTIDE1,8:R3-9:R3$$$V2.0)	7.55
N=C(N)NCCC[C@@H](NC(=O)c1cccc(Br)c1)C(=O)N[C@H](CCCNC(=N)N)C(=O)N[C@@H](CCC(N)=O)C(=O)N[C@@H](CC1CCCCC1)C(=O)N[C@H]1CSSC[C@@H](C(N)=O)NC1=O	8.28
N=C(N)NCCC[C@@H](NC(=O)[C@@H](CCCNC(=N)N)NC(=O)[C@@H]1CCCN1C(=O)c1ccccc1)C(=O)N[C@@H](CCC(N)=O)C(=O)N[C@@H](CC1CCCCC1)C(=O)N[C@H]1CSCSC[C@@H](C(N)=O)NC1=O	7.80
N=C(N)NCCC[C@@H](NC(=O)[C@@H](CCCNC(=N)N)NC(=O)[C@@H]1CCCN1C(=O)c1ccccc1)C(=O)N[C@@H](CCC(N)=O)C(=O)N[C@@H](CC1CCCCC1)C(=O)N[C@H]1CSS[C@H]2C[C@@H](C(N)=O)N(C2)C1=O	6.68
CC[C@H](C)[C@@H]1NC(=O)[C@H](CCC(N)=O)NC(=O)[C@H](CCCNC(=N)N)NC(=O)[C@H](CCCNC(=N)N)NC(=O)[C@@H]2CSSC[C@@H](C(N)=O)NC(=O)[C@H](CSSC[C@H](NC(=O)[C@@H](N)CC(N)=O)C(=O)N2)NC1=O (HELM PEPTIDE1{N.C.C.R.R.Q.I.C.C.[am]}$PEPTIDE1,PEPTIDE1,2:R3-8:R3|PEPTIDE1,PEPTIDE1,3:R3-9:R3$$$V2.0)	5.83
CC[C@H](C)[C@H](NC(=O)[C@H](CCC(N)=O)NC(=O)[C@H](CCCNC(=N)N)NC(=O)[C@H](C)NC(=O)[C@@H]1CSSC[C@H](NC(=O)[C@@H](N)CC(N)=O)C(=O)N1)C(=O)N[C@H]1CSSC[C@@H](C(N)=O)NC1=O (HELM PEPTIDE1{N.C.C.A.R.Q.I.C.C.[am]}$PEPTIDE1,PEPTIDE1,2:R3-3:R3|PEPTIDE1,PEPTIDE1,8:R3-9:R3$$$V2.0)	6.77
N=C(N)NCCC[C@@H](NC(=O)[C@@H](CCCNC(=N)N)NC(=O)[C@@H]1CCCN1C(=O)c1ccccc1)C(=O)N[C@@H](CCC(N)=O)C(=O)N[C@@H](CC1CCCCC1)C(=O)N[C@H]1CSSCCN(CC(N)=O)C1=O	6.33
N=C(N)NCCC[C@@H](NC(=O)[C@@H](CCCNC(=N)N)NC(=O)[C@@H]1CCCN1C(=O)c1ccccc1)C(=O)N[C@@H](CCCCN)C(=O)N[C@@H](CC1CCCCC1)C(=O)N[C@H]1CSSC[C@@H](C(N)=O)NC1=O	9.23
CC[C@H](C)[C@H](NC(=O)[C@H](CCC(N)=O)NC(=O)[C@H](CCCNC(=N)N)NC(=O)[C@H](CCCNC(=N)N)NC(=O)[C@@H]1CSSC[C@H](NC(=O)[C@@H](N)CC(N)=O)C(=O)N1)C(N)=O (HELM PEPTIDE1{N.C.C.R.R.Q.I.[am]}$PEPTIDE1,PEPTIDE1,2:R3-3:R3$$$V2.0)	4.83
N=C(N)NCCC[C@@H](NC(=O)[C@@H](CCCNC(=N)N)NC(=O)[C@@H]1CCCN1C(=O)c1ccccc1)C(=O)N[C@@H](CCC(N)=O)C(=O)N[C@@H](CC1CCCCC1)C(=O)N[C@H]1CSSC[C@@H](C(=O)O)NC1=O	5.67
